In ChEMBL document CHEMBL4411275, “Design, synthesis and biological evaluation of quinoline-indole derivatives as anti-tubulin agents targeting the colchicine binding site” (Eur J Med Chem, 2019):

Experiments:
K562 [1] = assay: Cell cycle arrest in human K562 cells assessed as accumulation of cells at G1 phase at 2 nM after 48 hrs by propidium iodide staining-based flow cytometric analysis (reference value: 69.57%); format: functional
K562 [2] = assay: Induction of mitochondrial membrane potential loss in human K562 cells assessed as collapsed mitochondrial membrane at 2 nM after 48 hrs by JC-1 dye-based flow cytometric analysis (RVB = 6.17%)
K562/VCR = assay: Antiproliferative activity against human VCR-resistant K562/VCR cells after 72 hrs by MTT assay; format: functional, cell-based
How it was run: (§1)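 Cells preincubated 24 h at 37 °C, 5% CO₂. Compounds added at several concentrations in medium with 0.1% DMSO for 72 h. MTT (5 mg/mL in PBS) then added for 4 h, and optical density read at 490 nm. IC50 taken from dose-response curves; mean ± SD of at least three independent experiments.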

A549/TR = assay: Antiproliferative activity against human taxol-resistant A549/TR cells after 72 hrs by MTT assay; format: functional, cell-based; how it was run: as §1
HUVEC [3] = assay: Antiproliferative activity against HUVEC at 2 to 4 nM after 6 hrs; format: cell-based; conditions: human, 0.004 µM
[4] = Drug resistance index, ratio of IC50 for taxol-resistant human HCT8/T cells to IC50 for human HCT8 cells; format: functional
How it was run: (§2)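 Resistant and parental sensitive lines exposed to a range of compound concentrations in medium with 0.1% DMSO for 72 h at 37 °C, 5% CO2, after 24 h pre-culture. MTT added for 4 h, absorbance read at 490 nm. IC50 from dose-response curves, at least three independent experiments. DRI = IC50 resistant / IC50 parental.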

K562 [5] = assay: Induction of mitochondrial membrane potential loss in human K562 cells assessed as collapsed mitochondrial membrane at 1 nM after 48 hrs by JC-1 dye-based flow cytometric analysis (RVB = 6.17%)
HUVEC [6] = assay: Anti-migratory activity in HUVEC after 24 hrs by inverted microscopic analysis; format: functional, cell-based; conditions: Homo sapiens
How it was run: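 Scratch wound made in monolayers with a 200 μL pipette tip, then washed twice with PBS. Medium with 1, 2 or 4 nM compound added. Phase-contrast images taken at 0 h and 24 h, and the migration distance into the wound measured manually.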

K562 [7] = assay: Cell cycle arrest in human K562 cells assessed as accumulation of cells at G1 phase at 1 nM after 48 hrs by propidium iodide staining-based flow cytometric analysis (reference value: 69.57%); format: functional
K562 [8] = assay: Cell cycle arrest in human K562 cells assessed as accumulation of cells at G2 phase at 1 nM after 48 hrs by propidium iodide staining-based flow cytometric analysis (reference value: 10.51%); format: functional
K562 [9] = assay: Cell cycle arrest in human K562 cells assessed as accumulation of cells at S phase at 2 nM after 48 hrs by propidium iodide staining-based flow cytometric analysis (reference value: 19.93%); format: functional
[10] = Drug resistance index, ratio of IC50 for ADR-resistant human Bel7402/ADR cells to IC50 for human Bel7402 cells; format: functional; how it was run: as §2
K562 [11] = assay: Cell cycle arrest in human K562 cells assessed as accumulation of cells at S phase at 1 nM after 48 hrs by propidium iodide staining-based flow cytometric analysis (reference value: 19.93%); format: functional
[12] = Drug resistance index, ratio of IC50 for taxol-resistant human A549/TR cells to IC50 for human A549 cells; format: functional; how it was run: as §2
MDA-MB-231 = assay: Antiproliferative activity against human MDA-MB-231 cells after 72 hrs by MTT assay; format: functional, cell-based; conditions: MDA-MB-231, 72 h; how it was run: as §1
K562 [13] = assay: Induction of apoptosis in human K562 cells at 1 nM after 48 hrs by Annexin-V/propidium iodide staining-based flow cytometric analysis (reference value: 5.96%)
HepG2 = assay: Antiproliferative activity against human HepG2 cells after 72 hrs by MTT assay; format: functional, cell-based; conditions: HepG2, 72 h; how it was run: as §1
K562 [14] = assay: Cell cycle arrest in human K562 cells assessed as accumulation of cells at G2 phase at 4 nM after 48 hrs by propidium iodide staining-based flow cytometric analysis (reference value: 10.51%); format: functional
HUVEC [15] = assay: Anti-vascular activity in HUVEC assessed as inhibition of tube formation after 6 hrs by inverted microscopic analysis; format: functional, cell-based; conditions: Homo sapiens
How it was run: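 Matrigel thawed overnight at 4 °C and polymerised at 37 °C for 30 min. HUVECs in DMEM seeded at 50,000 cells/well, then exposed to 1, 2 or 4 nM compound or vehicle for 6 h at 37 °C. Capillary-like tubes photographed under an inverted microscope.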

[16] = Antiproliferative activity against human ADR-resistant Bel7402/ADR cells after 72 hrs by MTT assay; format: functional; conditions: Bel-7402, 72 h; how it was run: as §1
H22 (Mus musculus) = assay: Antitumor activity against mouse H22 cells xenografted in ICR mouse assessed as reduction in tumor weight at 10 mg/kg/day, iv for 21 days relative to control; parameters: scale not given: the % may be the effect or the level left
K562 [17] = assay: Induction of mitochondrial membrane potential loss in human K562 cells assessed as intact mitochondrial membrane at 4 nM after 48 hrs by JC-1 dye-based flow cytometric analysis (RVB = 93.17%)
[18] = Toxicity in ICR mouse xenografted with […] cells assessed as body weight loss at 20 mg/kg/day, iv for 21 days; format: organism-based; conditions: in vivo, 504 h
How it was run: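 H22 cells (1×10^6) implanted s.c. in right flank of male ICR mice (five weeks old), eight per group. Body weight recorded every 2 days during treatment.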

HCT-8 = assay: Antiproliferative activity against human HCT8 cells after 72 hrs by MTT assay; format: functional, cell-based; conditions: HCT-8, 72 h; how it was run: as §1
K562 [19] = assay: Induction of apoptosis in human K562 cells at 4 nM after 48 hrs by Annexin-V/propidium iodide staining-based flow cytometric analysis (reference value: 5.96%)
A549 = assay: Antiproliferative activity against human A549 cells after 72 hrs by MTT assay; format: functional, cell-based; conditions: A549, 72 h; how it was run: as §1
K562 [20] = assay: Cell cycle arrest in human K562 cells assessed as accumulation of cells at G1 phase at 4 nM after 48 hrs by propidium iodide staining-based flow cytometric analysis (reference value: 69.57%); format: functional
K562 [21] = assay: Induction of mitochondrial membrane potential loss in human K562 cells assessed as intact mitochondrial membrane at 1 nM after 48 hrs by JC-1 dye-based flow cytometric analysis (RVB = 93.17%)
Tubulin (Sus scrofa) = Tubulin (Sus scrofa) (UniProt P02554+P02550); assay: Inhibition of [3H]-colchicine binding to biotinylated porcine tubulin at 1 uM after 2 hrs by SPA relative to control; format: protein assay
How it was run: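 Scintillation proximity assay: 0.08 μM [3H]colchicine incubated with biotinylated porcine tubulin (0.5 μg) and test compound for 2 h at 37 °C in 80 mM PIPES pH 6.8, 1 mM EGTA, 10% glycerol, 1 mM MgCl2, 1 mM GTP. Streptavidin SPA beads then added, and bound radioactivity counted by scintillation counter.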

Tubulin (Sus scrofa), sequence (P02550 whole entry, looked up): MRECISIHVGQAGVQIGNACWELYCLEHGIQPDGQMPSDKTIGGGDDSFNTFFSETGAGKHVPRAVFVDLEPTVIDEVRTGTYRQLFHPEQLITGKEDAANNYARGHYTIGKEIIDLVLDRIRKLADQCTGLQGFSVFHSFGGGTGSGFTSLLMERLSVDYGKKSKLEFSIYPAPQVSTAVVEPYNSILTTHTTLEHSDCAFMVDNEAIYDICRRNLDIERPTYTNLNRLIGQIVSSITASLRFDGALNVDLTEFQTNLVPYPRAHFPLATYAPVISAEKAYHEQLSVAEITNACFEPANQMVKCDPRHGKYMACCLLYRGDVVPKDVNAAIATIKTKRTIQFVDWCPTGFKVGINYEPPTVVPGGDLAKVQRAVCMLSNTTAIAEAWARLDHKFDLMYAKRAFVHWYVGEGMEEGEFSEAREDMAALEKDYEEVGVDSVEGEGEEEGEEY
Tubulin (Sus scrofa), sequence (P02554 whole entry, looked up): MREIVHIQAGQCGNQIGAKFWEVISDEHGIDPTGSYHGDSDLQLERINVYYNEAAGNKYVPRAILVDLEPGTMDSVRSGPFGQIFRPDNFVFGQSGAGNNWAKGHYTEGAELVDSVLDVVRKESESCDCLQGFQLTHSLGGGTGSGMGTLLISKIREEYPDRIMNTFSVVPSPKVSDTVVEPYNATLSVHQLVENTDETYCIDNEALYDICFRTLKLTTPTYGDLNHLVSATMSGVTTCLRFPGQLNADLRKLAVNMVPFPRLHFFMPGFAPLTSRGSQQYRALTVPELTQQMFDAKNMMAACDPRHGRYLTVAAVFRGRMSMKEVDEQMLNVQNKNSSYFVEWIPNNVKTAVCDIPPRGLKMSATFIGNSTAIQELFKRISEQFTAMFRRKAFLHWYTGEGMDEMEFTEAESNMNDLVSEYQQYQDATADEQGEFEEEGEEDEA

IC50 (K562/VCR): 31 nM
IC50 (A549/TR): 119 nM
IC50 (MDA-MB-231): 6 nM
IC50 (HepG2): 6 nM
IC50 (HCT-8): 7 nM
IC50 (A549): 9 nM
inhibition (Tubulin (Sus scrofa)): 79.4%
SMILES: C=C(c1ccc2c(ccn2CO)c1)c1cc(C)nc2ccccc12
Activity (K562 [1]): 50.63%
Activity (K562 [2]): 45.1%
Activity (HUVEC [3]): Non-Toxic
Ratio IC50 [4]: 12.6
Activity (K562 [5]): 28.99%
Activity (HUVEC [6]): Dose-dependent effect
Activity (K562 [7]): 60.18%
Activity (K562 [8]): 12.44%
Activity (K562 [9]): 33.21%
Ratio IC50 [10]: 6.1
Activity (K562 [11]): 27.38%
Ratio IC50 [12]: 13.2
Activity (K562 [13]): 25.7%
Activity (K562 [14]): 23.21%
Activity (HUVEC [15]): Dose-dependent effect
IC50 [16]: 61 nM
Activity (H22 (Mus musculus)): 48.8%
Activity (K562 [17]): 26.27%
Activity [18]: Non-Toxic
Activity (K562 [19]): 72.8%
Activity (K562 [20]): 45.79%
Activity (K562 [21]): 70.66%
